Measured values collected from several papers.
Target: RAC-alpha serine/threonine-protein kinase (AKT1, Homo sapiens, UniProt P31749)

CNc1cccc2cc(C(=O)Nc3ccc(C(=O)O)cc3)c(=O)[nH]c12 gave an inhibition of 2.2% (enzyme activity, inhibitor; 10 µM).
For CN(C)C1CCN(CC#Cc2nn(C3CCCC3)c3nc(NCc4ccccc4)ncc23)C1 (stereo not shown), the inhibition was 4% (enzyme activity, inhibitor, FRET; 0.1 µM).
For O=C(Nc1cnn(-c2csc(C(=O)NC3COC3)c2)c1)Nc1ccccc1Cl, the remaining activity was 95.4% (enzyme activity, inhibitor; 5 µM).
The remaining binding of COCCOc1nc(-c2ccc(Cl)nc2)nc2c1CN(C(=O)c1ncn3ccccc13)CC2 is reported as 82% (cell-free assay, competition with immobilised ligand; 0.1 µM).
The inhibition of Cn1cnc(Br)c1C1=CN(c2ncnc3[nH]cnc23)CCS1 is reported as 84.3% (enzyme activity, inhibitor, radiometric; 2 µM).
CN1CC(Oc2cnc(C#N)cc2-c2ccn3nc(NC(=O)C4CC4)cc3c2)C1 has an inhibition of -4% (enzyme activity, inhibitor; 1 µM).
For O=S(=O)(NCCNC/C=C/c1ccc(Br)cc1)c1cccc2cnccc12, the remaining signal was 41.6% (cell-free assay; 0.5 µM).
The activity vs control of FC(F)(F)Oc1cccc(-c2cnc3ccc(-c4ccncc4)nn23)c1 is reported as 90% (enzyme activity, inhibitor, radiometric; 1 µM).
COc1cc(Nc2cnc(C#N)c(O[C@H](C)CN(C)C)n2)ncc1-c1cnn(C)c1 has a remaining activity of 98% (enzyme activity, inhibitor, radiometric; 1 µM).
CC(C)c1ccc(NC(=O)c2cccs2)c(-c2nc3ccccc3[nH]c2=O)c1 gave an activity vs control of 120% (enzyme activity, inhibitor; 1 µM).
Cc1c[nH]c2nccc(Oc3c(F)cc(Nc4cc(Cl)nc(N)n4)cc3F)c12 has a remaining binding of 100% (cell-free assay, competition with immobilised ligand; 0.1 µM).
For COc1cc2ncnc(Nc3ccc(Oc4ccccc4)cc3C)c2cc1OC, the inhibition was 0% (enzyme activity, inhibitor; 1 µM).
COc1cc(Cl)c(C(=O)N[C@@H](CN[C@H]2CC[C@@H](N)CC2)Cc2ccc(C#N)cc2)cc1-c1ccc(CN[C@H](C)c2ccc(C)cc2)o1 gave a remaining activity of 85% (enzyme activity, inhibitor; 1 µM).
CCCOc1ccc(OC)c(F)c1C(=O)c1ccc(C(=O)N[C@@H]2CNC[C@H]2NC(=O)c2ccc3[nH]ncc3c2)cc1 has a remaining activity of 20% (enzyme activity, inhibitor; 10 µM).
With CC(C)(C)c1nc2c(s1)c1nc(N)ncc1c1ccc(NS(=O)(=O)c3c(F)cccc3F)c(F)c12 the remaining activity was 88% (enzyme activity, inhibitor, radiometric; 1 µM).
For Nc1ncnc2occ(-c3ccc(NC(=O)Nc4cc(C(F)(F)F)ccc4F)cc3)c12, the remaining signal was 100% (cell-free assay, inhibitor; 20 µM).
For CCN(CC)CCNC(=O)c1c(C)[nH]c(/C=C2\C(=O)Nc3ccc(F)cc32)c1C, the remaining signal was 105% (cell-free assay; 0.5 µM).
CCS(=O)(=O)c1cc2cc(C[C@@](O)(CC(C)(C)c3ccc(F)cc3C(N)=O)C(F)(F)F)[nH]c2cn1 gave a remaining binding of 86% (cell-free assay, competition with immobilised ligand; 1 µM).
With Cn1c(=O)n(-c2ccc(C(C)(C)C#N)cc2)c2c3cc(-c4cnc5ccccc5c4)ccc3ncc21 the remaining activity was 126% (enzyme activity, inhibitor; 10 µM).
CCN(CC)c1ccc(C2=NNC(=O)CC2C)cc1[N+](=O)[O-] (stereo not shown) gave a remaining activity of 81% (enzyme activity, inhibitor; 10 µM).
Nc1nc(Nc2ccccc2)sc1C(=O)c1c(F)cccc1F has a remaining activity of 84% (enzyme activity, inhibitor; 10 µM).
COc1cc(F)ccc1-c1ncnc(Nc2cccc(C[S@](C)(=N)=O)c2)n1 has an activity vs control of 108% (enzyme activity, inhibitor; 10 µM).
Cc1ccc(Nc2nccc(N(C)c3ccc4c(C)n(C)nc4c3)n2)cc1S(N)(=O)=O gave an inhibition of 6% (enzyme activity, inhibitor; 10 µM).
For CCc1ccccc1C(=O)Nc1n[nH]c2c(C)c(F)c(C3C(C#N)=C(C)N(C)C(C)=C3C#N)cc12, the remaining binding was 75% (cell-free assay, competition with immobilised ligand; 1 µM).
CNC(=O)c1cc(Oc2ccc(NC(=O)Nc3ccc(Cl)c(C(F)(F)F)c3)cc2)ccn1 has an inhibition of -6% (enzyme activity, inhibitor; 0.3 µM).
For CNC(=O)Nc1ccc2c(c1)CC[C@@]21OC(=O)N(CC(=O)N(Cc2ccc(F)cc2)[C@@H](C)C(F)(F)F)C1=O, the remaining binding was 91% (cell-free assay, competition with immobilised ligand; 1 µM).
The inhibition of O=C(CSc1nc2nccnc2c(=O)n1CCc1ccccc1)Nc1nccs1 is reported as 4% (enzyme activity, inhibitor; 10 µM).
Oc1cccc(-c2nc(N3CCOCC3)c3oc4ncccc4c3n2)c1 gave a remaining activity of 78% (enzyme activity, inhibitor; 10 µM).
With CNCc1ccccc1-c1csc([C@@H](C)Nc2nc(C)nc3cc(OC)c(OC)cc23)c1 the remaining binding was 100% (cell-free assay, competition with immobilised ligand; 1 µM).
The inhibition of Cn1cncc1C1=CN(c2ncnc3[nH]cnc23)CCS1 is reported as 25.1% (enzyme activity, inhibitor, radiometric; 50 nM).
For Cc1ccc(C(=O)NCc2ccsc2)cc1C#Cc1cn(C(C)C)c2ncnc(N)c12, the activity vs control was 94% (enzyme activity, inhibitor; 1 µM).
The inhibition of CSc1nc(C)c(-c2ccnc(Nc3ccc(N4CCOCC4)cc3)c2)[nH]1 is reported as -2.9% (enzyme activity, inhibitor; 10 µM).
For C=CC(=O)Nc1cc(Nc2nccc(Nc3cc(Cl)c(F)cc3C(C)(C)O)n2)c(OC)cc1N1CC[C@@H](N(C)C)C1, the inhibition was -5% (enzyme activity, inhibitor; 1 µM).
The remaining binding of CN(C)C(=O)Cn1cc(-c2nc([C@@](C)(c3ccc(-c4cnc(N)nc4)cc3)C3CC3)no2)cn1 is reported as 94% (cell-free assay, competition with immobilised ligand; 1 µM).
For Nc1nc(Nc2ccc(S(N)(=O)=O)cc2)nn1C(=O)c1c(F)cccc1F, the remaining signal was 120% (cell-free assay; 0.5 µM).
The remaining binding of Nc1c(C(=O)NCc2ccc(C(=O)NCCCC3CCCCC3)cc2)cnn1-c1ccccc1 is reported as 100% (cell-free assay, competition with immobilised ligand; 0.1 µM).
Oc1cccc(-c2nc(N3CCOCC3)c3oc4ncccc4c3n2)c1 gave a remaining signal of 95.3% (cell-free assay; 0.5 µM).
